# L929 necroptosis = inhibitors of zVAD-triggered necroptosis, primary screen, L929 cells; L929 zVAD necroptosis rescue, ATP luminescence, 24 h; with zVAD 60 µM; viability rescue, % at 10 µM; hit rate 0.38% among 220,000; AID 1377, 2008;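 active means activation, scaled between plate controls, above about 75%, limit read from the data; inactive means activation under that limit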;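 further: 0% = zVAD with DMSO and 100% = DMSO alone without zVAD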
# Hep lipid drop = inhibitors of hepatocyte lipid droplet formation, primary screen, imaging, high-throughput imaging, BODIPY stain; AML12 mouse hepatocytes, oleate lipid droplets; inhibition, % at 6.5 µM; hit rate 0.4% among 240,000;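 active means lipid droplet intensity inhibited by at least 50%, with more than 500 cells counted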
#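 Test system: AML12 hepatocytes (mouse); reagent: oleate loading, 100 µM; dosing: one dose, 6.5 µM compound; incubation: overnight exposure; signal: fluorescence imaging, 20x objective, two fields per well; read-out basis: % inhibition of corrected integrated BODIPY droplet signal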
# TNF necrop inh = inhibitors of TNF-alpha triggered necroptosis, primary screen, cell-based, Jurkat FADD-/-, single concentration | hit rate 0.068% among 220,000 | Jurkat FADD-/- TNF necroptosis rescue, ATP luminescence, 24 h; 0 = TNF only, 100 = no-TNF cells | activation (protection from cell death), % at 10 µM;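 active means activation, meaning protection from cell death, of at least 50% relative to plate controls; inactive means activation below 50%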;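 further: necroptosis triggered by 40 ng/mL TNF-alpha added together with compound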
# Pf gametocyte = late stage P. falciparum gametocyte viability inhibitors, primary screen, ATP luminescence, HTS | P. falciparum stage V gametocytes, 24 h | inhibition, % at 10.9 µM | hit rate 0.065% among 150,000;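 active means inhibition above the mean plus 3 SD of compounds within the control limits, set per campaign, cut at about 38% in these data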;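 further: 0% = DMSO wells and 100% = medium only without gametocytes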
# Arbovirus inh = antivirals against arbovirus infection, primary screen, cell-based, full library, 10K replicate subset; arbovirus infection cell-based antiviral screen; inhibition, % at 10 µM; hit rate 0.37% among 200,000; in the data active means inhibition above about 30%
# zVAD necrop conf = inhibitors of zVAD-triggered necroptosis in L929, confirmation, L929 cells, duplicate runs. activation (protection from necroptosis), % at 10 µM. AID 463117, 2010. hit rate 16% among 760. shares compounds with L929 necroptosis. L929 zVAD-induced necroptosis rescue, ATP luminescence, 24 h;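 active means mean protection from necroptosis of at least 50% over duplicate tests; inactive means mean protection below 50%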;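 further: 0% = cells with zVAD alone and 100% = vehicle cells without zVAD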
# * hit, by the source's call; . = not tested or not shown. Most compounds without a hit are left out; they make up all but 0.91% or so of the library.
SMILES,L929 necroptosis,Hep lipid drop,TNF necrop inh,Pf gametocyte,Arbovirus inh,zVAD necrop conf
CSc1ccc(CN(C)C(=O)COc2ccc(C(=O)c3ccccc3)cc2)cc1,.,2,.,.,.,.
Cc1ccc2c(c1)C(=C(C#N)C#N)C(=O)N2CCN1CCCCC1,90*,1,6,-20,.,39
Cc1cc(N)n2ncc(-c3ccc(F)cc3)c2n1,79*,10,-4,.,2,43
CCN(CC)CCNC(=O)c1ccc2c(=O)n(CCc3ccccc3)c(=O)[nH]c2c1,89*,.,-1,15,-22,19
NC(=O)COc1ccc2oc(-c3ccccc3)cc(=O)c2c1,81*,13,-2,-9,0,26
COc1ccc(N/N=C(/C(N)=O)C2=NC(C)(C)Cc3ccccc32)cc1,76*,2,2,-6,-19,39
COc1cccc(NC(=O)NC(C)C2CC3CCC2C3)c1 (configuration not stated),75*,-14,1,-9,-4,30
O=C(Nc1ccc(Cc2ccncc2)cc1)c1ccc(S(=O)(=O)N2CCCC2)cc1,64,-19,-8,0,-18,.
Cc1[nH]n(-c2ccccc2)c(=O)c1C=NC1CCCCCC1,80*,5,3,.,-8,34
COC(=O)c1ccc(NC(=O)Nc2ccc(OC)cc2)cc1,83*,12,5,-25,3,2
O=C(N/C(=C\c1ccco1)C(=O)N1CCOCC1)c1ccccc1Cl,.,-71,.,.,.,.
CCN(CC)CCc1c(C)[nH]c(C(=O)OCc2ccccc2)c1C,76*,0,-1,.,-30,38
COCC1CCCCN1Cc1cn(-c2ccccc2)nc1-c1ccc2c(c1)OCO2 (configuration not stated),0,19,3,23,-1,.
COc1cc(/C=C2/SC(=O)NC2=O)ccc1OC(=O)c1ccco1,.,14,.,.,.,.
N#C/C(=C(\O)c1ccco1)c1ccccn1,105*,.,29,10,6,57*
COc1ccc2cc(C(=O)NCc3ccccc3)c(=Nc3ccc(C(=O)O)cc3)oc2c1,76*,6,2,.,-15,1
CCOC(=O)c1ccc(NC(=O)CCOc2ccccc2)cc1,0,21,1,-4,8,.
Cc1ccc(NC(=O)COc2ncnc3ccccc23)cc1S(=O)(=O)N1CCOCC1,0,4,1,-16,-1,.
CCCCc1[nH]c(=O)c(C#N)c2c1CSC(C)(C)C2,75*,.,-2,.,23,34
O=C(Nc1ccc(N2CCN(C(=O)c3ccco3)CC2)cc1)C(c1ccccc1)c1ccccc1,76*,48,2,15,3,21
CC(=O)Nc1cccc(-c2csc(Nc3ncccn3)n2)c1,80*,3,6,.,-3,5
Cc1ccccc1C(=O)N1CCC(C(=O)NCCc2ccc(S(N)(=O)=O)cc2)CC1,.,2,.,.,.,.
c1ccc2c(c1)nc(N1CCOCC1)c1c3ccccc3[nH]c21,82*,.,1,.,-1,4
CN(C(=O)c1cc(-c2ccccc2)on1)C1CCCCC1,.,-9,.,.,.,.
Oc1ccccc1N=Cc1sc2ccccc2c1Cl,86*,-5,5,-6,-18,3
SMILES,L929 necroptosis,Hep lipid drop,TNF necrop inh,Pf gametocyte,Arbovirus inh,zVAD necrop conf
O=C(NNC(=O)c1ccc(NC(=O)c2ccccc2)cc1)Nc1ccccc1,76*,7,2,7,-5,37
O=Nc1c2ccc[nH]c-2c2ccc([N+](=O)[O-])cc12,75*,1,1,19,-1,0
O=[N+]([O-])c1cc(S(=O)(=O)Nc2cccc(Cl)c2)ccc1N/N=C/c1ccc(N2CCOCC2)cc1,-1,0,-6,11,.,.
COc1ccccc1C1CCN(Cc2c(C)[nH]c3ccccc23)CC1,76*,-10,-2,8,.,28
COc1cccc(C(C(=O)NC2CCCC2)N(CCC(C)C)C(=O)CCC(=O)Nc2cc(C)on2)c1 (configuration not stated),.,23,.,.,.,.
O=c1[nH]c2ccccc2nc1N1CCOCC1,1,.,-1,.,-1,.
CCOc1cccc(/C=C/c2cc(C(=O)O)c3ccccc3n2)c1OC,0,10,-1,.,.,.
COc1cc(NC(=O)c2cnc(N)s2)cc(C(=O)Nc2cccc(C(F)(F)F)c2)c1,79*,4,6,26,.,74*
CNc1ncc(C(=O)c2ccc(Br)cc2)s1,83*,12,6,6,4,1
C(=N\Nc1ncnc2sc3c(c12)CCC3)/c1ccncc1,79*,.,17,-18,8,43
COc1ccc(OC)c(NC(=O)Nc2cccc3ccccc23)c1,1,37,0,-1,7,.
Cc1csc(N/N=C\c2cccnc2)n1,88*,8,10,-21,-4,8
O=[N+]([O-])c1ccc(OCCO)c(P(=O)(c2ccccc2)c2ccccc2)c1,0,11,0,-15,.,.
Cc1ccc(NC(=O)c2cccc(OCc3c(C)noc3C)c2)cc1,79*,12,-2,.,-2,10
S=c1[nH]nc([C@@H]2C[C@H]2c2ccccc2)n1-c1ccccc1Cl,1,1,-1,14,.,.
CC(=O)c1c(C)[nH]c(C(=O)Nc2ccc(Cl)c(S(=O)(=O)N(C)C)c2)c1C,66,0,-2,-10,-14,.
O=C(CCl)Nc1c[nH]c(=O)[nH]c1=O,81*,4,44,5,9,12
COc1ccccc1C(=O)Nc1cccc2nc(C)ccc12,.,16,.,-28,.,.
CN(CC1CCCO1)S(=O)(=O)c1ccc(C(=O)Nc2nccs2)cc1 (configuration not stated),87*,-2,61*,-4,.,103*
COc1cc(/C=C2\Oc3cc(O)ccc3C2=O)ccc1O,76*,6,-3,.,.,27
O=c1[nH][nH]cc1C=Nc1ccccc1O,75*,.,8,.,5,13
c1coc(CN(Cc2cccs2)Cc2nnnn2C2CCCCC2)c1,0,19,0,.,1,.
Cc1cccc(NC(=O)[C@@H]2CCCN2C(=O)OC(C)(C)C)c1,.,2,.,.,.,.
Cc1ccc(C(=O)Nc2cccc(C(F)(F)F)c2)cc1Nc1ncnc2nc[nH]c12,82*,-28,-4,.,.,72*
COC(=O)c1ccc(COc2ccc(C(=O)c3ccccc3)cc2)o1,.,-1,.,.,.,.
CC(C)(C)c1ccc(C(=O)Nc2ccc(S(N)(=O)=O)cc2)cc1,83*,-6,0,.,.,34
O=C(CN1C(=O)C2C3C=CC(C4CC34)C2C1=O)Nc1cnc2ccccc2c1 (configuration not stated),75*,2,5,.,-15,0
O=C(c1cccs1)c1c[nH]cc1-c1ccccc1,.,.,.,-2,.,.
O=C(COc1ccc(Br)cc1)NCCCNC(=O)c1cnccn1,.,-3,.,.,.,.
Cc1ccc(Nc2cc(C)nn2-c2nc(C)cc(=O)[nH]2)cc1,78*,.,9,.,-26,53*
